From ChEMBL document CHEMBL2396594, “Designing allosteric regulators of thrombin. Exosite 2 features multiple subsites that can be targeted by sulfated small molecules for inducing inhibition” (J Med Chem, 2013)
Calls of active or inactive are those of the source. The rule behind the calls is not given here.

Tests used:
[1] = (§1) Binding affinity to human plasma alpha-thrombin exosite-2 using spectrozyme TH as substrate after overnight incubation at 25 degC by spectrophotometric analysis in presence of 4.2 uM unfractionated heparin; assay type: cell-free
Homo sapiens [2] = organism: Homo sapiens; assay: as §1; assay type: cell-free
[3] = (§2) Binding affinity to human plasma alpha-thrombin exosite-1 using spectrozyme TH as substrate after overnight incubation at 25 degC by spectrophotometric analysis in presence of 15 nM hirugen peptide; assay type: cell-free
Homo sapiens [4] = organism: Homo sapiens; assay: as §2; assay type: cell-free
[5] = (§3) Binding affinity to human plasma alpha-thrombin exosite-1 using spectrozyme TH as substrate after overnight incubation at 25 degC by spectrophotometric analysis in presence of 3 nM hirugen peptide; assay type: cell-free
Homo sapiens [6] = organism: Homo sapiens; assay: as §3; assay type: cell-free
Homo sapiens [7] = organism: Homo sapiens; assay: Selectivity ratio of IC50 for recombinant human thrombin R233A mutant to IC50 for wild type recombinant human thrombin
How it was run: (§4)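 BHK-expressed, HPC4 immunoaffinity-purified thrombins, activated from prothrombin form. Active-site concentration from amidolysis and antithrombin titration. Enzyme (1.5−7.5 nM final) incubated overnight at 25 °C with inhibitor in Tris pH 7.4 buffer in coated cuvettes. Residual activity from S2238 initial rate at A405, using at least 9−10 points. Logistic fit gives IC50. Ratio is mutant IC50 over wild-type IC50.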

[8] = Inhibition of recombinant human thrombin R101A mutant expressed in BHK cells using S2238 as substrate after overnight incubation at 25 degC; how it was run: as §4
[9] = Inhibition of recombinant human thrombin R126A mutant expressed in BHK cells using S2238 as substrate after overnight incubation at 25 degC; how it was run: as §4
[10] = Inhibition of recombinant human thrombin K236A mutant expressed in BHK cells using S2238 as substrate after overnight incubation at 25 degC; how it was run: as §4
[11] = Inhibition of recombinant human thrombin K240A mutant expressed in BHK cells using S2238 as substrate after overnight incubation at 25 degC; how it was run: as §4
Homo sapiens [12] = organism: Homo sapiens; assay: Selectivity ratio of IC50 for recombinant human thrombin K236A mutant to IC50 for wild type recombinant human thrombin; how it was run: as §4
Plasma [13] = assay: Anticoagulant activity in human plasma assessed as increase in activated partial […] time at 139 uM after 4 mins by fibrometric analysis relative to control; assay type: functional
How it was run: (§5)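 Citrated human plasma, one-stage recalcification, fibrometer read-out. APTT: 90 μL plasma + 10 μL inhibitor or vehicle + prewarmed 0.2% ellagic acid, 4 min, then 25 mM CaCl2 (37 °C). PT: inhibitor + plasma 30 s at 37 °C, then prewarmed thromboplastin. Duplicates. Quadratic trend line fit gives concentration doubling clotting time versus vehicle blank.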

Plasma [14] = assay: Anticoagulant activity in human plasma assessed as increase in prothrombin time at 568 uM after 30 secs by fibrometric analysis relative to control; assay type: functional; how it was run: as §5
[15] = biological target: Coagulation factor X (Homo sapiens) (UniProt P00742); assay: Inhibition of human factor 10a at 365 uM
Coagulation factor X (Homo sapiens), sequence (P00742 41-179 limits assumed): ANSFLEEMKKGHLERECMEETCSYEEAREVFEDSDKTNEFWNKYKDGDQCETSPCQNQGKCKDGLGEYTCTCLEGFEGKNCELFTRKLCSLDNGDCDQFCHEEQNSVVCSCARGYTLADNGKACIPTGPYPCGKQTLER
Coagulation factor X (Homo sapiens), sequence (P00742 235-488 limits assumed): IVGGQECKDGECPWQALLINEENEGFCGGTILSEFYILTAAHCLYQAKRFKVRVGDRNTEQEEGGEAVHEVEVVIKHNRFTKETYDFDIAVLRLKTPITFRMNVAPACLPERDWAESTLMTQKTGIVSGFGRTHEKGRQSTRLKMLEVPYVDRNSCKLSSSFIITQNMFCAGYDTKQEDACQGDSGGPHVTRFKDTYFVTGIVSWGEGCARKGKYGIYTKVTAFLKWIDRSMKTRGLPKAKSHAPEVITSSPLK

[16] = Inhibition of human plasma alpha-thrombin assessed as spectrozyme TH hydrolysis preincubated for 10 mins by spectrophotometric analysis; assay type: cell-free
How it was run: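 Human plasma α-thrombin (5 nM final) with inhibitor (1−900 μM final) in 20 mM Tris-HCl pH 7.4, 100 mM NaCl, 2.5 mM CaCl2, 0.1% PEG8000, PEG20000-coated cuvettes, 10 min. Spectrozyme TH then added (30 μM final). Initial rate from A405 increase. Residual activity fitted by logistic equation with floating Hill slope, Y0, YM to give IC50.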

CCOC(=O)c1c(C)oc2cc(OC)c(OCc3oc4cc(OC)c(OCc5oc6cc(OC)c(OS(=O)(=O)[O-])cc6c5C(=O)OCC)cc4c3C(=O)OCC)cc12.[Na+]
IC50 [1]: 1000 nM | pIC50(app) (Homo sapiens [2]): 6 | IC50 [3]: 900 nM | pIC50(app) (Homo sapiens [4]): 6.04 | IC50 [5]: 900 nM | pIC50(app) (Homo sapiens [6]): 6.07 | Ratio IC50 (Homo sapiens [7]): 3.8 | IC50 [8]: 390 nM | pIC50 [8]: 6.41 | IC50 [9]: 290 nM | pIC50 [9]: 6.55 | IC50 [10]: 400 nM | pIC50 [10]: 6.4 | IC50 [11]: 270 nM | pIC50 [11]: 6.57 | Ratio IC50 (Homo sapiens [12]): 1.5 | fold change (FC) (Plasma [13]): 2 | fold change (FC) (Plasma [14]): 2 | inhibition [15]: inactive | IC50 ([16]; read-out: IC50): 670 nM | IC50 ([16]; read-out: pIC50 (converted)): 676 nM
